Sampled rows, rich in hits. Any-hit rate of the full collection: about 2.3%.
SR-BI DiI-HDL act: activators of SR-BI mediated DiI-HDL uptake, primary screen, ldlA[mSR-BI] CHO cells, DiI fluorescence; 3 h; 100 = double the neutral-control signal; activation, % at 12.5 µM; 0.096% of 320,000 active; AID 504775, 2011;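 active = mean replicate activation of at least 60% and every replicate at or above 60%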
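System: CHO ldlA[mSR-BI] cells / Medium: HEPES-buffered (25 mM, pH 7.4) F12 plus 0.5% BSA / Probe or stimulus: labelled HDL, 10 µg/mL / Doses: single compound concentration, delivered by pin transfer / Schedule: 3 h, 37 °C / Measured by: DiI fluorescence, bottom read / Measure: cell-associated DiI fluorescence as measure of HDL uptake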
SR-BI DiI inh: inhibitors of SR-BI mediated HDL lipid uptake, primary screen, ldlA[mSR-BI] cells, fluorescence, single point; ldlA[mSR-BI] CHO cells, DiI-HDL uptake fluorescence, 3 h; inhibition, % at 12.5 µM; 0.96% of 320,000 active;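 active = mean replicate inhibition of at least 70% and a set share of replicates each scoring 70 or more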
Target sequence (Q61009 whole entry, looked up): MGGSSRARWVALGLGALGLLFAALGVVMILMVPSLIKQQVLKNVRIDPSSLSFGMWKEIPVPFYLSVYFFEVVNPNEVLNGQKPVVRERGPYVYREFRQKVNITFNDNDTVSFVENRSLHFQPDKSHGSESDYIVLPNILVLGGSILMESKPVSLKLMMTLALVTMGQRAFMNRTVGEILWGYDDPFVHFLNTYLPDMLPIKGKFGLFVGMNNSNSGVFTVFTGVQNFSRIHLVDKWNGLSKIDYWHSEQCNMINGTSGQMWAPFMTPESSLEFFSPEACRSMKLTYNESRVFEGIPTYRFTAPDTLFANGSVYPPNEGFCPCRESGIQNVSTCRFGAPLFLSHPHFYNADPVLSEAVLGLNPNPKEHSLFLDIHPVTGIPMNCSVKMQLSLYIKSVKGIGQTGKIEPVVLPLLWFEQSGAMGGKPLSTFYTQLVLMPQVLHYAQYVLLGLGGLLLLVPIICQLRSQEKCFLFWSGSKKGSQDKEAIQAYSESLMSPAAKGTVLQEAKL
ATG4B inhibitor: ATG4B protease inhibitors, primary screen, biochemical, fluorescence, uHTS; Cysteine protease ATG4B (Homo sapiens), Q9Y4P1; ATG4B cleavage of LC3-PLA2, NBD-HPC fluorescence, 1 h; inhibition, % at 8.33 µM; 0.51% of 340,000 active; in the data active = inhibition above about 40%
CAL PDZ FP-1: untagged CAL PDZ binding inhibitors, primary screen, biochemical, fluorescence polarization, HTS. purified CAL PDZ, TMR-peptide fluorescence polarization, 1 h. 0.92% of 300,000 active. inhibition, % at 24.9 µM;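 active = mean inhibition of at least 30% with at least half of replicates also reaching 30%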
CAL PDZ FP-2: CAL PDZ peptide-binding inhibitors, primary screen, biochemical, fluorescence polarization, Cer-tagged CAL PDZ, HTS. 0.02% of 330,000 active. purified CAL PDZ, TMR-peptide fluorescence polarization, 1 h. inhibition, % at 20 µM. Golgi-associated PDZ and coiled-coil motif-containing protein (Homo sapiens), Q9HD26. AID 504414, 2011;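 active = highest replicate inhibition of at least 40%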
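System: tagged CAL PDZ domain. Schedule: 1 h room-temperature incubation prior to read. Signal: fluorescence polarization (mP). Measure: percent inhibition from loss of millipolarization.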
Numbers stand for hits; i = inactive; nt = no result given; ! = not confirmed by another sample.

SMILES | SR-BI DiI-HDL act | SR-BI DiI inh | ATG4B inhibitor | CAL PDZ FP-1 | CAL PDZ FP-2
C#CCOCCOCCOCCNc1nc(N2CCN(C(=O)CCCCCCCCCCNC(=O)[C@H]([C@@H](C)CC)n3cc(CCCCN=C(N)N)nn3)CC2)nc(N2CCN(C(=O)CCCCCCCCCCNC(=O)[C@H](CO)n3cc(CCCCCN)nn3)CC2)n1 | i | i | 54 | i | i
CC(=O)c1cccc(NC(=O)Cn2c(=O)oc3cc(S(=O)(=O)N4CCCC4)ccc32)c1 | i | i | i | i | i
CCCC(=O)N1c2ccccc2C(=C2SC(C(=O)OC)=C(C(=O)OC)S2)C(=S)C1(C)C | i | 81.9 | i | i | i
COc1ccc(-c2c(-c3cc(OC)cc(OC)c3)n(C)c3ccc(-c4ccc5c(c4)OCCO5)cc23)cc1 | i | i | i | i | i
Oc1ccc2ccccc2c1C=Nc1ccccc1Br | i | i | i | i | i
O=C(CNS(=O)(=O)c1ccc(Br)cc1)NCc1ccncc1 | i | i | i | i | i
C/C(CS(=O)(=O)c1ccc(Cl)c(Cl)c1)=N/NC(N)=S | i | 81 | i | i | i
O=S(=O)(NC1CCCCC1)c1ccc(N2CCOCC2)nc1 | i | i | i | i | i
O=C(COC(=O)c1c[nH]c2ccccc12)Nc1ccc([N+](=O)[O-])cc1 | i | i | i | i | i
Cc1nn(CCOc2cccc(Br)c2)c(C)c1[N+](=O)[O-] | i | i | i | 59 | i
CCOc1ccc(NS(=O)(=O)c2ccc(NC(=O)c3ccccn3)cc2)cc1 | i | i | i | nt | i
COc1ccc(CNCCSc2nnnn2C)cc1OC | i | i | i | i | i
Oc1c(Cl)cc(Cl)cc1C1=NNC(c2ccc(Cl)cc2)C1 (stereo not given) | i | 84 | i | i | i
CCN(CC)c1ccc(C(=O)N/N=C/c2ccccc2OC(F)F)cc1 | i | 86 | i | i | i
COc1ccc(C2C(C#N)=C(N)Oc3cc(O)ccc32)cc1OC (stereo not given) | i | i | i | nt | i
Cc1ccc(S(=O)(=O)Nc2c(C)n(C)n(-c3ccccc3)c2=O)cc1 | i | i | i | 54.4! | i
Cc1cc(C)c(S(=O)(=O)N(C)CC(=O)NCCN2CCOCC2)c(C)c1 | i | i | i | 31 | i
Clc1ccccc1C1Nc2cccc3cccc(c23)N1 | i | i | i | i | i
O=C(c1ccc(-c2ccccc2)cc1)N1CCN(c2ccccn2)CC1 | i | i | i | 78 | i
CC(=O)c1ccc(Oc2cnccn2)cc1 | i | i | i | i | i
CC(C)(C)c1cc(CCC(=O)NNC(=S)NC(=O)c2ccccc2)cc(C(C)(C)C)c1O | i | 71 | i | i | i
C=CCOC(=O)C1=C(C)NC(=S)NC1c1cccs1 (stereo not given) | i | 78 | i | i | i
COc1ccc(C2N(c3cc(C)on3)C(=O)C3CCCN32)cc1OC (stereo not given) | i | i | i | 51 | i
COc1ccccc1OCc1ccc(C(=O)Nc2ccccc2)cc1 | i | i | i | i | i
Cc1ccccc1OCC(=O)NCc1ccccc1 | i | i | i | i | i
SMILES | SR-BI DiI-HDL act | SR-BI DiI inh | ATG4B inhibitor | CAL PDZ FP-1 | CAL PDZ FP-2
CCOC(=O)C(=O)N1CCC(C(=O)OC)CC1 | i | i | i | i | i
COc1cccc(-c2nn(-c3ccc(C)cc3)cc2C(=O)N2CCN(C3CCS(=O)(=O)C3)CC2)c1 (stereo not given) | nt | i | i | i | i
COc1cc(NC(=O)COc2cccc3c2OC(C)(C)C3)cc(OC)c1OC | i | 88 | i | nt | i
CS(=O)(=O)N(Cc1ccc(C(=O)N2CCc3ccccc3C2)cc1)c1ccccc1 | i | i | i | i | i
Cc1cccc(N(CC(=O)NC2CCCCC2)C(=O)CCCC(=O)Nc2ccccn2)c1 | i | i | i | 74 | i
O=C(c1ccc(N2CCCC2=O)cc1)N1CCN(c2ccccc2F)CC1 | i | i | i | 56.3 | i
O=C(c1ccco1)N1CCN(C(=O)C2CCCc3c2[nH]c2ccc(Cl)cc32)CC1 (stereo not given) | i | 83 | i | i | i

Screening data from PubChem.
